Experiment [1] can be described thus: reducers of endogenous Her2 protein level, primary screen, SKBR3 breast tumor cells, AlphaScreen, ATP viability (AID 461).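 On Her2 level: lower value means less Her2 protein in the cells.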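 On viability: percent of carrier control wells set as 100% viability.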 To be noted: 18-24 h, measured here: SKBR3 viability, ATP luminescence, at 10 µM. In general terms: Alpha assays give light when donor and acceptor beads are brought close together.
The target in experiment [2] is Receptor tyrosine-protein kinase erbB-2 (Homo sapiens) (UniProt P04626). Described as above. To be noted: 18-24 h, at 10 µM, stronger effect = lower value.
Experiment [3] is described as follows: SK-BR-3 cell growth inhibitors, pilot screen, 24 h, human (AID 572;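 active means viability at or below 10% of carrier control in both of two separate runs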;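 further: compound exposure lasted between 18 and 24 h rather than exactly 24 h; 100% = carrier-treated control wells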). Particulars: SK-BR-3 viability, CellTiter-Glo luminescence, at 10 µM, stronger effect = lower value. A general note: In ATP-based viability assays light output follows the ATP content of the culture.
A short description of experiment [4]: HUVEC growth inhibition – cell-based, human, primary screen (AID 575;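 active means viability at or below 30% in both replicate assays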;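 further: 100% = median of untreated cell wells with 0.1% DMSO on each plate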). Particulars: HUVEC proliferation, CellTiter-Glo luminescence, 72 h; at 10 µM; stronger effect = lower value. The method, boiled down: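 Assay system: Primary human umbilical vein endothelial cells | Quantity: 1250 cells per well | Medium: Supplemented EBM, 2% fetal bovine serum | Detection: CellTiter-Glo luminescence measuring cellular ATP | Read-out: % viability vs DMSO wells | Plate: Collagen-coated 384-well format | Times: 72 h exposure, 37 °C, 5% CO2, 30 min RT equilibration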

Experiment [5] can be described thus: growth inhibitors of H69AR lung tumor, primary screen, human, duplicate replicates (AID 580;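 active means viability at or under a set limit in both replicates, limit being median viability minus 3 SD, cut at about 48% in these data, passing the limit was not always enough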;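 further: 100% = mean luminescence of untreated wells and 0% = no signal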). To be noted: H69AR lung tumor cells viability, ATP luminescence, 72 h; at 10 µM; stronger effect = lower value.
The nature of experiment [6]: reversal of MRP1-mediated doxorubicin resistance, pilot screen, H69AR cells, doxorubicin co-treatment (AID 601;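 active means viability loss from added drug above about 55%, and viability with drug at most 40%, in both replicates, limit read from the data, passing the limit was not always enough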). To be noted: CellTiter-Glo, 72 h, at 10 µM; for differential viability (reversal): stronger effect = higher value.
A short description of experiment [7]: 384-well plate pilot, post-Golgi transport modulator project, inhibition of yeast transport mutant growth (AID 636; in the data active means inhibition above about 31%). To be noted: absorbance 615 nm, about 18 h, stronger effect = higher value.
Experiment [8] is described as follows: growth suppression of yeast trafficking mutant, preliminary HTS, modulators of trafficking downstream of Golgi apparatus project, 1536-format plate, OD 615 nm (AID 637; in the data active means inhibition above about 30%). To be noted: yeast transport mutant growth, absorbance 615 nm, 18 h; stronger effect = higher value.
[9] abbreviates: H69AR cells + 2 uM doxorubicin, measured here: viability with 2 uM doxorubicin, stronger effect = lower value.
The mark [10] stands for this setting: H69AR cells, compound alone cytotoxicity.

Activity calls are given as the source filed them.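 How the source made its calls, unless noted: active means Her2 level under about 52% in both replicate screens, with viability over 70% of control (limit read from the data); inconclusive means Her2 under the limit in one screen only, or viability under 70%; inactive means Her2 level above the set limit.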

Sequence of Receptor tyrosine-protein kinase erbB-2 (Homo sapiens) (P04626 whole entry, looked up): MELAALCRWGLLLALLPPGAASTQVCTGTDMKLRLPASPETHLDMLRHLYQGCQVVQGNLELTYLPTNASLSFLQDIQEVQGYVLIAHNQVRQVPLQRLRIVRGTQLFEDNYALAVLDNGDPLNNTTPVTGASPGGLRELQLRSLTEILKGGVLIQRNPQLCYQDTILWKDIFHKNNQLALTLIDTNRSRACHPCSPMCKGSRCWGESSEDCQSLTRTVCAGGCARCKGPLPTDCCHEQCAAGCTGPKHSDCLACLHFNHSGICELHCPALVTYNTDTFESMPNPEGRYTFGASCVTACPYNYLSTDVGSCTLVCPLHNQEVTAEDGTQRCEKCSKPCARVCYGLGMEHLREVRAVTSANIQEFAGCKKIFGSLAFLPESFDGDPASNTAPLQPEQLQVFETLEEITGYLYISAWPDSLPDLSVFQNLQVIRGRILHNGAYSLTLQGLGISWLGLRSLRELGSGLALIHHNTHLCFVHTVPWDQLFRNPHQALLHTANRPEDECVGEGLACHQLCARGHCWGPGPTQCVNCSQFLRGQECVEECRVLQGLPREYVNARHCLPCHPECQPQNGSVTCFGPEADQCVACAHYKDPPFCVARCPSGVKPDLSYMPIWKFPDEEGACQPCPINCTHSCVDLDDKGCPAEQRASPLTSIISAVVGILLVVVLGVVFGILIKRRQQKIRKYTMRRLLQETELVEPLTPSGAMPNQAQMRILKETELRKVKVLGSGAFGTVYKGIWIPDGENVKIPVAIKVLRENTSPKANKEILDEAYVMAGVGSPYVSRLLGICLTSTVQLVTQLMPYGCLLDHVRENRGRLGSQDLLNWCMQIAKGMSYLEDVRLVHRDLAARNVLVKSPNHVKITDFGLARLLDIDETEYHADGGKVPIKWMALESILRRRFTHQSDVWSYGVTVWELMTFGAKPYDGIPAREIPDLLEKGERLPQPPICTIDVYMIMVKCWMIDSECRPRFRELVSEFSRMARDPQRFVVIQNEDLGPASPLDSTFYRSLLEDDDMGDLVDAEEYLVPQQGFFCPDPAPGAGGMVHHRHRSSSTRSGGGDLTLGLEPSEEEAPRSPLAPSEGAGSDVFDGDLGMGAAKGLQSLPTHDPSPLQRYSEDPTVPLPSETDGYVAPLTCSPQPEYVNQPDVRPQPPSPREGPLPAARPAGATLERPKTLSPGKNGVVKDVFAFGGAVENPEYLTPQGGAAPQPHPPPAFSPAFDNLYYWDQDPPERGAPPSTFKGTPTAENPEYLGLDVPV

Broadly, the viability is a read-out of living cells in per cent, often relative to untreated cells. By inhibition is commonly meant the drop in the measured response relative to a control, in per cent. As for `Cc1nc2cc(-n3ccc(=O)cc3)ccc2n1-c1ccccc1`, the viability was 102% in experiment [1]; 102% (inactive) in experiment [3]; 79.7% (inactive) in experiment [4]; 90.5% (inactive) in experiment [5]; 77.1% in experiment [6] (setting [9]); 90.5% in experiment [6] (setting [10]). In experiment [2], the Her2 level is 93% (inactive). Also, in experiment [6] (H69AR cells + 2 uM doxorubicin), the differential viability (reversal) was 13.4% (inactive). The inhibition in experiment [7] was -2.93% (inactive); in experiment [8] it was -3.49% (inactive).
In the case of `CC(C)[C@H](NC(=O)NC1CCCC1)C(=O)O`, the viability in experiment [1] is 103%; in experiment [3] it was 103% (inactive); in experiment [4], 87.9% (inactive); in experiment [5], 104% (inactive); in experiment [6] (setting [9]) it was 89%; in experiment [6] (setting [10]), 104%. In addition, in experiment [2], the Her2 level was 97.5% (inactive). Besides, the differential viability (reversal) in experiment [6] (H69AR cells + 2 uM doxorubicin) was 15.2% (inactive). Further, the inhibition is -0.52% (inactive) in experiment [7] and -9.34% (inactive) in experiment [8].
Consider `Cc1c(C(=O)OC2CCCCC2)[nH]c2c1C(=O)CC(C)(C)C2`, for which the viability in experiment [1] was 82.5%; in experiment [3], 82.5% (inactive); in experiment [4], 48.8% (inactive); in experiment [5], 78.8% (inactive); in experiment [6] (setting [9]) it was 82.5%; in experiment [6] (setting [10]), 78.8%. Besides, in experiment [2], the Her2 level was 116% (inactive). Also, the differential viability (reversal) in experiment [6] (H69AR cells + 2 uM doxorubicin) was -3.71% (inactive). Also, the values for the inhibition in experiment [7] and in experiment [8] were -3.55% (inactive) and -17.5% (inactive), respectively.
For the compound `Cc1ccc(/C(O)=C2/C(=O)C(=O)N(Cc3ccco3)C2c2cccs2)cc1` (stereo not given), the viability in experiment [1] is 103%; in experiment [3] it was 103% (inactive); in experiment [4] it was 101% (inactive); in experiment [5], 67.6% (inactive); in experiment [6] (setting [9]) it was 80.7%; in experiment [6] (setting [10]) it was 67.6%. Also, the Her2 level in experiment [2] is 114% (inactive). Besides, the differential viability (reversal) in experiment [6] (H69AR cells + 2 uM doxorubicin) was -13.1% (inactive). For the same compound, the inhibition is -5.21% (inactive) in experiment [7] and -7.78% (inactive) in experiment [8].
Turning to `O=C(Cn1nnc(-c2cc(Cl)ccc2-n2cnnn2)n1)N1CCCc2ccccc21`, the viability in experiment [1] was 116%; in experiment [3], 116% (inactive); in experiment [4] it was 95.7% (inactive); in experiment [5], 96.4% (inactive); in experiment [6] (setting [9]), 87%; in experiment [6] (setting [10]), 96.4%. For the same compound, the Her2 level in experiment [2] is 99.5% (inactive). Also, in experiment [6] (H69AR cells + 2 uM doxorubicin), the differential viability (reversal) is 9.45% (inactive). Besides, the inhibition in experiment [7] is -2.47% (inactive); in experiment [8] it was 10.8% (inactive).
As for `CC1=C(C(=O)NC2CCCC(C)C2C)C2(CCCCC2)OC1=O` (stereo not given), the viability in experiment [1] is 118%; in experiment [3] it was 118% (inactive); in experiment [4] it was 97.6% (inactive); in experiment [5], 95.8% (inactive); in experiment [6] (setting [9]) it was 87.7%; in experiment [6] (setting [10]), 95.8%. Moreover, the Her2 level in experiment [2] was 100% (inactive). Further, the differential viability (reversal) in experiment [6] (H69AR cells + 2 uM doxorubicin) was 8.08% (inactive). Besides, the inhibition in experiment [7] was -0.27% (inactive); in experiment [8], 3.67% (inactive).
For the compound `Cc1c[nH]c2cccc(OCC(O)CNC(C)(C)C)c12` (stereo not given), the viability in experiment [1] is 91.5%; in experiment [3] it was 91.5% (inactive); in experiment [4] it was 100% (inactive); in experiment [5], 88.3% (inactive); in experiment [6] (setting [9]) it was 88%; in experiment [6] (setting [10]) it was 88.3%. In addition, the Her2 level in experiment [2] is 96% (inactive). The differential viability (reversal) in experiment [6] (H69AR cells + 2 uM doxorubicin) was 0.28% (inactive). For the same compound, the inhibition was -3.6% (inactive) in experiment [7] and 17.8% (inactive) in experiment [8].
Consider `Cc1nc2ncnn2c(N2CCC(C(=O)NC3CCCC3)CC2)c1Cc1ccccc1`, for which the viability in experiment [1] is 88%; in experiment [3], 88% (inactive); in experiment [4] it was 91.5% (inactive); in experiment [5], 73.6% (inactive); in experiment [6] (setting [9]), 35.8%; in experiment [6] (setting [10]), 73.6%. For the same compound, the Her2 level in experiment [2] was 95% (inactive). In addition, the differential viability (reversal) in experiment [6] (H69AR cells + 2 uM doxorubicin) was 37.8% (inactive). Further, the inhibition in experiment [7] is -5.48% (inactive); in experiment [8], -4.76% (inactive).
In the case of `COC(=O)c1ccc(NC(=O)C2CC(=O)N(c3cc(C)ccc3C)C2)cc1` (stereo not given), the viability is 97% in experiment [1]; 97% (inactive) in experiment [3]; 96.3% (inactive) in experiment [4]; 89.8% (inactive) in experiment [5]; 86.2% in experiment [6] (setting [9]); 89.8% in experiment [6] (setting [10]). In experiment [2], the Her2 level was 99.5% (inactive). Besides, the differential viability (reversal) in experiment [6] (H69AR cells + 2 uM doxorubicin) is 3.6% (inactive). Besides, the inhibition in experiment [7] is -1.76% (inactive); in experiment [8], 13.7% (inactive).
As for `O=C(c1ccc(-c2ccccc2)cc1)N1CCN(c2ncccn2)CC1`, the viability is 91% in experiment [1]; 91% (inactive) in experiment [3]; 94.6% (inactive) in experiment [4]; 103% (inactive) in experiment [5]; 90.5% in experiment [6] (setting [9]); 103% in experiment [6] (setting [10]). Moreover, the Her2 level in experiment [2] is 96.5% (inactive). Further, the differential viability (reversal) in experiment [6] (H69AR cells + 2 uM doxorubicin) was 12.7% (inactive). Moreover, the inhibition was -9.32% (inactive) in experiment [7] and 6.39% (inactive) in experiment [8].
For `CCSc1nnc(NC(=O)c2ccc(C)o2)s1`, the viability is 96.5% in experiment [1]; 96.5% (inactive) in experiment [3]; 105% (inactive) in experiment [4]; 116% (inactive) in experiment [5]; 97.4% in experiment [6] (setting [9]); 116% in experiment [6] (setting [10]). The Her2 level in experiment [2] is 98.5% (inactive). For the same compound, the differential viability (reversal) in experiment [6] (H69AR cells + 2 uM doxorubicin) is 18.2% (inactive). In addition, the inhibition is -4.13% (inactive) in experiment [7] and -5.32% (inactive) in experiment [8].
For `COCCn1c(CN2CCN(c3cccc(Cl)c3)CC2)nc2c1c(=O)n(C)c(=O)n2C`, the viability was 85% in experiment [1]; 85% (inactive) in experiment [3]; 64.7% (inactive) in experiment [4]; 72.9% (inactive) in experiment [5]; 55.4% in experiment [6] (setting [9]); 72.9% in experiment [6] (setting [10]). For the same compound, in experiment [2], the Her2 level was 85% (inactive). Moreover, the differential viability (reversal) in experiment [6] (H69AR cells + 2 uM doxorubicin) is 17.6% (inactive). The inhibition in experiment [7] was -5.87% (inactive); in experiment [8], 1.83% (inactive).
For `O=C(NCC(=O)N1CCC(N2CCCCC2)CC1)C1CCCCC1`, the viability was 88.5% in experiment [1]; 88.5% (inactive) in experiment [3]; 106% (inactive) in experiment [4]; 94.4% (inactive) in experiment [5]; 92.5% in experiment [6] (setting [9]); 94.4% in experiment [6] (setting [10]). In addition, the Her2 level in experiment [2] is 108% (inactive). Moreover, the differential viability (reversal) in experiment [6] (H69AR cells + 2 uM doxorubicin) was 1.99% (inactive). The inhibition was -5.84% (inactive) in experiment [7] and -4.43% (inactive) in experiment [8].
For the compound `COc1ccc(CCn2c(=N)c(C#N)cc3c(=O)n4ccccc4nc32)cc1`, the viability was 95% in experiment [1]; 95% (inactive) in experiment [3]; 79.7% (inactive) in experiment [4]; 65.2% (inactive) in experiment [5]; 62.9% in experiment [6] (setting [9]); 65.2% in experiment [6] (setting [10]). The Her2 level in experiment [2] was 84.5% (inactive). In addition, the differential viability (reversal) in experiment [6] (H69AR cells + 2 uM doxorubicin) is 2.31% (inactive). Besides, the inhibition in experiment [7] was -8.78% (inactive); in experiment [8], 5.17% (inactive).
As to `CC(=O)N1CCC2(CC1)CC(=O)c1cc(OCC(=O)NCc3ccco3)ccc1O2`, the viability is 106% in experiment [1]; 106% (inactive) in experiment [3]; 106% (inactive) in experiment [4]; 83.5% (inactive) in experiment [5]; 87.9% in experiment [6] (setting [9]); 83.5% in experiment [6] (setting [10]). In addition, in experiment [2], the Her2 level was 112% (inactive). For the same compound, the differential viability (reversal) in experiment [6] (H69AR cells + 2 uM doxorubicin) was -4.33% (inactive). Also, the values for the inhibition in experiment [7] and in experiment [8] were 0.92% (inactive) and -3.17% (inactive), respectively.
`COc1ccccc1N1CC(C(=O)Nc2cccc(C(=O)O)c2)CC1=O` (stereo not given): the viability was 98% in experiment [1]; 98% (inactive) in experiment [3]; 95.4% (inactive) in experiment [4]; 94.1% (inactive) in experiment [5]; 99.6% in experiment [6] (setting [9]); 94.1% in experiment [6] (setting [10]). The Her2 level in experiment [2] is 103% (inactive). The differential viability (reversal) in experiment [6] (H69AR cells + 2 uM doxorubicin) is -5.46% (inactive). The figures for the inhibition in experiment [7] and in experiment [8] were 3.07% (inactive) and -7.58% (inactive), respectively.

(Values after PubChem BioAssay.)
